Sampled rows, rich in hits. Any-hit rate of the full collection: about 2.3%.
TRPC4 act: activators of mouse TRPC4 channel, primary screen, Fluo4 calcium, HEK293 TRPC4beta/mu-opioid cells; AID 2237, 2010; Fluo4 calcium fluorescence; stronger effect = higher value; B-score at 10 µM; hit rate 0.49% among 310,000;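 active means B-score above 5 SD of library B-scores, and initial fluorescence ratio not above library mean plus 5 SD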;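 further: positive B-score marks a calcium rise read as TRPC4 activation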
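Incubation: 45 min room-temperature Fluo4 loading, 110 s read / System: HEK293 cells stably co-expressing mouse TRPC4beta and mu-opioid receptor / Signal: Fluo4 fluorescence, kinetic / Control set: buffer (low) and maximal DAMGO (high) / Measure: integrated baseline-normalised fluorescence ratio, converted to per-well B score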
TRPC6 inh: mouse TRPC6 channel inhibitors, primary screen, cell-based, HEK293, membrane potential dye | B-score at 10 µM | ACh-evoked depolarization; stronger effect = lower value | Short transient receptor potential channel 6 (Mus musculus), Q61143 | hit rate 1.1% among 310,000 | AID 2553, 2010;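 active means B-score under library mean minus 3 SD, initial fluorescence not abnormally high, positive integrated signal ratio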;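 further: B-score derived from integrated fluorescence ratio over the kinetic read; more negative B-score means stronger inhibition of depolarization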
TRPC4 inh: inhibitors of mouse TRPC4 channel, primary screen, Fluo4 calcium, HEK293 TRPC4beta/mu-opioid cells. Short transient receptor potential channel 4 (Mus musculus), Q9QUQ5. DAMGO-evoked Fluo4 calcium flux; stronger effect = lower value. B-score at 10 µM. hit rate 0.39% among 300,000. AID 2247, 2010;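 active means B-score over 3 SD under the library average, no early fluorescence shift, positive overall ratio signal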
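material = TRPC4beta/mu-opioid receptor HEK293 cell line | probe or stimulus = sequential submaximal and maximal DAMGO stimulation | compound dosing = one concentration per compound | measured by = Fluo4 Ca2+ flux fluorescence | evaluation = integrated fluorescence ratio relative to baseline, converted to per-well B score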
TRPC6 act: mouse TRPC6 channel activators, primary screen, cell-based, HEK293, membrane potential dye | Short transient receptor potential channel 6 (Mus musculus), Q61143 | HEK293-TRPC6 membrane potential dye fluorescence; stronger effect = higher value | B-score at 10 µM | hit rate 0.13% among 310,000;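 active means B-score of the integrated fluorescence ratio above library mean plus 3 SD, and starting fluorescence ratio within library mean plus 5 SD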;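 further: higher score means more depolarization so channel activation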
TRPC4 potent: positive allosteric modulators of TRPC4, primary screen, cell-based, mouse TRPC4beta, HEK293 mu-opioid, Fluo-4 calcium | DAMGO EC20, Fluo-4 Ca2+ flux; stronger effect = higher value | B-score at 10 µM | hit rate 0.42% among 310,000 | AID 2227, 2009;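 active means B-score of calcium response area above 5 SD of library B-scores, with initial fluorescence ratio within 5 SD of library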;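 further: B-score of integrated fluorescence ratio over time as area under calcium response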
TRPC4 spec 2: mouse TRPC4 off-target activity of TRPC6 inhibitors, second screen; shares compounds with TRPC6 inh; HEK293 TRPC4/MOR, membrane potential dye fluorescence; channel activated by saturating DAMGO dose; inhibition, % at 10 µM; hit rate 42% among 920;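 active means compounds whose fluorescence signal differed from control wells by over 3 SD, either direction, in both duplicate plates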
TRPC4 spec: mouse TRPC4 modulation by TRPC6 hits, confirmation, selectivity assay for TRPC6 inhibitor project, cell-based, HEK293 TRPC4/mu-opioid, membrane potential dye; shares compounds with TRPC6 inh; membrane potential fluorescence; activity change, negative = inhibition, % at 10 µM; hit rate 61% among 920; AID 2777, 2010;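 active means rise or fall in signal beyond 3 SD of buffer-only wells in both replicate plates, either sign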;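 further: integrated kinetic ratio of fluorescence range over baseline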
HEK293 MPD ctr 2-1: nonspecific membrane potential effects, parental HEK293, confirmation, counter-screen for TRPC6 inhibitor project, cell-based, second counter screen; shares compounds with TRPC6 inh; parental HEK293 membrane potential dye fluorescence; maximal acetylcholine challenge after compound addition; signal change vs control, % at 10 µM; hit rate 31% among 920; AID 2779, 2010;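 active means membrane potential signal moving either way by over 3 SD of the maximum-effect control, in both duplicate plates, meaning non-specific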
HEK293 MPD ctr-1: membrane potential modulation in parental HEK293, confirmation, counter-screen for TRPC6 inhibitor project, cell-based; shares compounds with TRPC6 inh; parental HEK293 membrane potential dye fluorescence; membrane potential signal change, % at 10 µM; hit rate 60% among 920; AID 2780, 2010;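 active means membrane potential signal shifting up or down by more than 3 SD of buffer-only wells, on both duplicate plates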
HEK293 MPD ctr-2: parental HEK293 membrane potential modulation, confirmation, counter-screen for TRPC6 modulator project, cell-based; membrane potential dye fluorescence; membrane potential signal change, % at 10 µM; shares compounds with TRPC6 inh; hit rate 51% among 2,400;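 active means membrane potential signal moves up or down beyond 5 SD from buffer-only wells, on both duplicate plates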
HEK293 MPD ctr 2-2: second counter-screen for TRPC6 modulators: effect in parental HEK293 cells. membrane potential dye fluorescence; after compound, maximal acetylcholine stimulation. shares compounds with TRPC6 inh. inhibition, % at 10 µM. AID 488926. hit rate 14% among 2,400;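 active means membrane potential signal drops by more than 5 SD from the mean control signal, in both duplicate plates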;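 further: plate controls were acetylcholine ECmax control wells for no effect and buffer only wells for full effect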
TRPC4 ctr mod: TRPC4 modulation by TRPC6 hit compounds, confirmation, selectivity assay for TRPC6 modulator project, cell-based, HEK293 TRPC4/mu-opioid, membrane potential dye, mouse | shares compounds with TRPC6 inh | membrane potential fluorescence | percent change from control (negative = decrease, positive = increase), % at 10 µM | hit rate 69% among 2,400;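 active means membrane potential signal moved up or down beyond 5 SD of buffer control wells, in both duplicate plates, actives on both sides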;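 further: plate controls were assay buffer wells for no effect and DAMGO maximal-effect wells for full effect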
TRPC4/MOR inh 2: second check of whether TRPC6 modulators also affect mouse TRPC4; inhibition, % at 10 µM; shares compounds with TRPC6 inh; AID 488928; HEK293 TRPC4/mu-opioid, membrane potential dye fluorescence; stimulated with maximal-effect DAMGO; hit rate 55% among 2,400;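 active means drop in membrane potential signal beyond 5 SD of the control wells in both duplicate plates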;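 further: TRPC4 counter screen for TRPC6 hits run under conditions tuned for TRPC6 not TRPC4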
TRPC6 inh conf: mouse TRPC6 channel inhibitors, confirmation, HEK293 cells, membrane potential dye, duplicate. shares compounds with TRPC6 inh. ACh-evoked depolarization. inhibition, % at 10 µM. hit rate 43% among 3,300. AID 488960, 2010;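 active means fluorescence ratio falls more than 5 SD below the full-stimulation control mean, in both duplicate runs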;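 further: integrated fluorescence ratio of peak minus minimum over baseline after agonist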
TRPC6 act confirm: mouse TRPC6 channel activators, confirmation, HEK293 cells, membrane potential dye, duplicate; AID 488961, 2010; activation, % at 10 µM; HEK293-TRPC6 membrane potential dye fluorescence, FDSS; hit rate 11% among 2,800; shares compounds with TRPC6 inh;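 active means ratio signal rise beyond 5 SD above unstimulated control wells' mean, seen in both duplicate runs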;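 further: plate controls were buffer EC0 wells for no effect and acetylcholine ECmax response for full effect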
* = called active by the depositor; i = inactive; . = not tested or not shown.

SMILES	TRPC4 act	TRPC6 inh	TRPC4 inh	TRPC6 act	TRPC4 potent	HEK293 MPD ctr-2	HEK293 MPD ctr 2-2	TRPC4 ctr mod	TRPC4/MOR inh 2	TRPC6 inh conf	TRPC6 act confirm	others
CNc1ccc2nc3ccccc3[n+](C)c2c1	i	-12.2*	i	i	i	-84.0%*	161.5%*	-48.0%*	51.5%*	86.5%*	i
OC(c1ccccc1)(c1ccccc1)C1CN2CCC1CC2 (stereo not given)	i	-7.87*	i	i	i	.	.	.	.	i	i	TRPC4 spec 2=i;TRPC4 spec=i;HEK293 MPD ctr 2-1=i;HEK293 MPD ctr-1=i
CCOC(=O)C(NC(=O)CC)(Nc1ccc(C(O)(C(=O)OCC)C(F)(F)F)cc1C)C(F)(F)F (stereo not given)	i	i	i	i	i	.	.	.	.	.	.
Cc1[nH]c2ccccc2c1CCCNC1CCCCC1	i	-5.66*	i	i	i	i	i	i	44.0%*	i	i
OC(Cn1c2ccccc2c2ccccc21)C[n+]1cccc2ccccc21 (stereo not given)	i	-6.71*	i	i	i	.	.	.	.	59.2%*	i	TRPC4 spec 2=i;TRPC4 spec=-27.5%*;HEK293 MPD ctr 2-1=i;HEK293 MPD ctr-1=-334.5%*
Fc1ccc(CNCCc2c[nH]c3ccccc23)cc1	i	i	i	i	i	.	.	.	.	.	.
c1ccc2c(N3CCNCC3)cccc2c1	i	i	i	i	i	.	.	.	.	.	.
CCC(C)N1CCN(C(=O)Cc2ccccc2)CC1 (stereo not given)	i	-7.1*	i	i	i	.	.	.	.	i	i	TRPC4 spec 2=i;TRPC4 spec=i;HEK293 MPD ctr 2-1=i;HEK293 MPD ctr-1=i
Cc1nn(Cc2ccccc2)c(C)c1C(=O)O	i	i	i	i	i	.	.	.	.	.	.
